An excerpt weighted towards active compounds, which were near 2.4% of everything screened.
ANO1 activ: TMEM16A chloride channel activators or potentiators, primary screen, cell-based, HTS; B-score at 10 µM; HEK293 TMEM16A/YFP-H148Q/I152L, iodide quench fluorescence; hits give low values; Anoctamin-1 (Mus musculus), Q8BHY3; AID 623877, 2012; actives 0.3% (n = 340,000);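 active = fluorescence-ratio B-score plate-corrected deviation score at least 3 library SD below zero, with starting fluorescence score within 5 deviations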;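 note: channel opened by trigger with iodide after compound preincubation; score built on the fluorescence ratio of max minus min over baseline; more negative score means more quench and so TMEM16A activation or potentiation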
FID counter: compounds displacing fluorescent DNA intercalator, primary screen, artefact control for HCV NS3 helicase inhibitor project, biochemical, FID fluorescence | DNA fluorescent intercalator displacement | inhibition, % at 7.9 µM | AID 1845, 2009 | actives 0.17% (n = 290,000); in the data active = inhibition above about 37%;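 note: 0% = vehicle and 100% = reference compound; higher means more ethidium bromide displaced from hairpin DNA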
TMEM16A inh: TMEM16A chloride channel inhibitors, primary screen, cell-based, HTS; Anoctamin-1 (Mus musculus), Q8BHY3; HEK293 TMEM16A/YFP iodide influx fluorescence, ionomycin; normalized B-score (activity score, 25-100; higher = stronger inhibition) at 10 µM; actives 1.2% (n = 310,000); AID 588511, 2011;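 active = ratio plate-corrected score three or more library SD toward inhibition, starting fluorescence score within five deviations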;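 note: score derived from kinetic fluorescence span divided by baseline fluorescence per well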
UBC13 inh: UBC13 polyubiquitin chain formation inhibitors, primary screen, biochemical, TR-FRET, uHTS. Ubiquitin-conjugating enzyme E2 N (Homo sapiens), P61088. inhibition, % at 20 µM. actives 0.47% (n = 330,000); in the data active = inhibition above about 45%, passing the limit was not always enough; inconclusive = no clear call, values can overlap the other calls
Target sequence (P61088 whole entry, looked up): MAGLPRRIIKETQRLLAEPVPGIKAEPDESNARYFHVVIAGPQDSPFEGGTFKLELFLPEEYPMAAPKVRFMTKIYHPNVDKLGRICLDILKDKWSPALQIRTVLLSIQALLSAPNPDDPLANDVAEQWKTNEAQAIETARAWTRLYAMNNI
Apaf1 inhib: inhibitors of human Apaf-1 apoptosome, primary screen, biochemical, DEVD-Rh110 fluorescence, uHTS. reconstituted apoptosome caspase-3 activity. AID 489030, 2010. actives 0.71% (n = 330,000). Apoptotic protease-activating factor 1 (Homo sapiens), O14727. inhibition, % at 20 µM; active = inhibition of at least 40% at 20 µM;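 note: plate controls were DMSO wells for no effect and DEVD-CHO caspase inhibitor wells for full effect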
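System: reconstituted apoptosome with Apaf-1, cytochrome c, caspase-9, procaspase-3, dATP; Signal: Rh110 fluorescence intensity; Schedule: 30 min compound preincubation, 50 min activation, room temperature; Reagent: cytochrome c trigger plus (Z-DEVD)2-Rh110 caspase-3 substrate.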
Casp3 UBC13 ctr: CASP3 inhibitor validation, counterassay for project on UBE2N polyubiquitination blockers, biochemical, one dose. Recombinant caspase-3, Caspase-Glo 3/7 luminescence, 60 min. inhibition, % at 20 µM. actives 4% (n = 1,400). shares compounds with UBC13 inh;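 active = mean inhibition across replicates above about 26%, limit read from the data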;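 note: plate controls were DMSO with caspase-3 for no effect and DMSO wells lacking enzyme for full effect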
Target sequence (P42574 whole entry, looked up): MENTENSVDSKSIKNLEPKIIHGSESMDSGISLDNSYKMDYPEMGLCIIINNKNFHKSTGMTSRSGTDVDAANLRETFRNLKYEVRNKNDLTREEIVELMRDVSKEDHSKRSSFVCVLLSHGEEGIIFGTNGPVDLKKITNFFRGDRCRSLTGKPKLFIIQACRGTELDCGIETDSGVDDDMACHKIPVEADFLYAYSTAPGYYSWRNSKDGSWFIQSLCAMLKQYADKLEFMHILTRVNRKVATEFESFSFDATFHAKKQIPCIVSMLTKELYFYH
UBC13 confirm: UBC13 polyubiquitination inhibitors, single-point retest, confirmation, biochemical, TR-FRET, single concentration | shares compounds with UBC13 inh | inhibition, % at 10 µM | actives 68% (n = 1,400); in the data active = inhibition above about 45%; inconclusive = no clear call, values can overlap the other calls
Numbers without * were called inactive; i = inactive; ? = inconclusive; / = not tested or not shown.

SMILES	ANO1 activ	FID counter	TMEM16A inh	UBC13 inh	Apaf1 inhib	Casp3 UBC13 ctr	UBC13 confirm
CCCCN1C(=N)N([C@@H](CN2CCC[C@H]2CN2C(N)=NC[C@@H]2Cc2ccccc2)C(C)C)C[C@H]1Cc1ccccc1	i	/	/	47*	38	0	39
O=c1c2cc(NC(=S)NCCCN3CCC(Cc4ccccc4)CC3)ccc2nc2n1CCCCC2	i	20	i	51*	-1	4	85*
CC1(C)Cc2c(sc(NC(=O)c3ccc4c(c3)OCCO4)c2C(N)=O)C(C)(C)N1	i	17	i	55*	4	-4	70*
CCOc1ccc(C(C(=O)NCC2CCCO2)N(C(=O)c2snc(C(N)=O)c2N)c2ccccc2F)cc1 (configuration not stated)	i	-43	i	48*	14	0	48*
O=C(CSc1nnc(CNC(=O)c2cccs2)o1)Nc1ccc(F)cc1F	i	-11	i	-3	-12	/	/
Cc1ccc(C)c(OCC(O)CN2CCN(CCN3C(=O)c4cccc5cccc(c45)C3=O)CC2)c1 (configuration not stated)	i	16	i	84*	19	3	101*
O=C(COC(=O)C1CCN(c2ccc(C(F)(F)F)cn2)CC1)Nc1cc(F)ccc1F	i	/	i	8	21	/	/
CCn1cc(C(=O)N[C@@H](CC(C)C)C(=O)NCCCn2ccnc2)c(=O)c2cc3c(cc21)OCO3	i	17	i	-1	10	/	/
Cc1nn(C)c(C(=O)NNC(=S)NCC(C)C)c1Cl	i	-8	i	9	7	/	/
Oc1ccc(Nc2nc(NCC3CCCO3)c3ccccc3n2)cc1 (configuration not stated)	i	9	/	45	16	/	/
CNCCC(Oc1ccc(C(F)(F)F)cc1)c1ccccc1 (configuration not stated)	i	15	i	50*	29	-6	36
O=C(CCCN1C(=O)/C(=C/c2ccccc2Cl)SC1=S)NNC(=O)c1ccc(Cl)cc1	i	-11	i	58*	17	-1	83*
Cc1ccc(C)c(N2CCN(C(=S)Nc3ccc4nc(N5CCN(C)CC5)cc(C)c4c3)CC2)c1	i	47*	i	49*	7	0	73*
NC(=O)CCn1c(C(=O)c2cc(Cl)c(N)c(Cl)c2)c2ccccc2[n+]1[O-]	i	-14	i	62*	5	0	65*
Cc1c(CN2CCC(Oc3ccc(C(=O)N4CCCCC4)cc3)CC2)cnn1C	i	-2	i	4	-9	/	/
CC1Sc2ccc(S(=O)(=O)NCCc3ccc(Cl)cc3)cc2NC1=O (configuration not stated)	i	-23	i	-8	25	/	/
COc1cc2[nH]c3c(N4CCN(c5ccc(Cl)cc5)CC4)ncnc3c2cc1OC	i	1	i	51*	0	2	33
Cc1cc(Sc2nnc(/N=C/N(C)C)s2)c2ccccc2n1	i	-18	i	55*	-8	-2	65*
Nc1c(Cl)ncnc1N/N=C/c1cccc(O)c1	i	0	i	62*	-14	81*	-8
O=C(NN1C(=O)/C(=C/C=C/c2ccco2)SC1=S)c1ccccc1O	i	-1	i	45*	25	4	-6
C/C(=N\NC(=O)Cc1ccccc1)c1ccc(Cl)s1	i	-19	i	-12	17	/	/
CN(c1ccccc1)S(=O)(=O)c1cccc(NC(=O)Nc2ccc(Cl)cc2C#N)c1	i	-7	i	14	6	/	/
CC1CN(S(=O)(=O)c2cccc(C(=O)N(Cc3nnc(-c4ccccc4Cl)o3)C3CC3)c2)CC(C)O1 (configuration not stated)	i	/	i	51*	29	-2	86*

Assay outcomes as filed in PubChem.
